Calls of active or inactive are those of the source. No cut-off for these calls is given here.
How the values were obtained:
[1] = target: Cyclin-dependent kinase 19 (Homo sapiens) (UniProt Q9BWU1); assay: Inhibition of CDK11 (unknown origin) at 1 uM by KINOMEscanning assay relative to control; values are per cent of control
[2] = target: Serine/threonine-protein kinase PLK1 (Homo sapiens) (UniProt P53350); assay: Inhibition of PLK1 (unknown origin) at 1 uM by KINOMEscanning assay relative to control; values are per cent of control
[3] = tested on: Hepatocyte growth factor receptor (Homo sapiens), P08581 [M1250T]; assay: Inhibition of MET M1250T mutant (unknown origin) at 1 uM by KINOMEscanning assay relative to control; values are per cent of control
[4] = target: T1, Mast/stem cell growth factor receptor Kit (Homo sapiens, UniProt P10721); assay: Inhibition of wild type c-KIT (unknown origin)
[5] = tested on: Mast/stem cell growth factor receptor Kit (Homo sapiens), P10721 [D816V]; assay: Inhibition of c-KIT D816V mutant (unknown origin) at 1 uM by KINOMEscanning assay relative to control; values are per cent of control
[6] = target: Mitogen-activated protein kinase 3 (Homo sapiens) (UniProt P27361); assay: Inhibition of ERK1 (unknown origin) at 1 uM by KINOMEscanning assay relative to control; values are per cent of control
[7] = target: T1, Mast/stem cell growth factor receptor Kit; settings: 5 uM
[8] = target: T2, 3-phosphoinositide-dependent protein kinase 1 (Homo sapiens) (UniProt O15530); assay: Inhibition of PDPK1 (unknown origin) at 1 uM by KINOMEscanning assay relative to control; values are per cent of control
T2 sequence (whole entry): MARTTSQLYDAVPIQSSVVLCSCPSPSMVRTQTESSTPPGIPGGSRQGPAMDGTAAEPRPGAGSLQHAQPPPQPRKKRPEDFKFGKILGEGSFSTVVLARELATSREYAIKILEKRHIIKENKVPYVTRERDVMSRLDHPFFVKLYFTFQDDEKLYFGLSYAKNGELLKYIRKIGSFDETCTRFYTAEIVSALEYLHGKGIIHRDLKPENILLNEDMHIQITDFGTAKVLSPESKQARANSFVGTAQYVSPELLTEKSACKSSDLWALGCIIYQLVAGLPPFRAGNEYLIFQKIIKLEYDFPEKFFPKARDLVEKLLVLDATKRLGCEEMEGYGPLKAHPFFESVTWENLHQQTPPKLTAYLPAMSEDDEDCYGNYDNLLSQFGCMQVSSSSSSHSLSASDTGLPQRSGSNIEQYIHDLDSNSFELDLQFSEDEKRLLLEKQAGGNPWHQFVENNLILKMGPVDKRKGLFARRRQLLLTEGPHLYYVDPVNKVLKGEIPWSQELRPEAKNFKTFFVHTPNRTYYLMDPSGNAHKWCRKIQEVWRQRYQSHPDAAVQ

[9] = target: High affinity nerve growth factor receptor (Homo sapiens) (UniProt P04629); assay: Inhibition of TRKA (unknown origin) at 1 uM by KINOMEscanning assay relative to control; values are per cent of control
[10] = target: Tyrosine-protein kinase JAK2 (Homo sapiens) (UniProt O60674); assay: Inhibition of JAK2 (unknown origin) at 1 uM by KINOMEscanning assay relative to control; values are per cent of control
Chain of Tyrosine-protein kinase JAK2 (Homo sapiens) (O60674 whole entry): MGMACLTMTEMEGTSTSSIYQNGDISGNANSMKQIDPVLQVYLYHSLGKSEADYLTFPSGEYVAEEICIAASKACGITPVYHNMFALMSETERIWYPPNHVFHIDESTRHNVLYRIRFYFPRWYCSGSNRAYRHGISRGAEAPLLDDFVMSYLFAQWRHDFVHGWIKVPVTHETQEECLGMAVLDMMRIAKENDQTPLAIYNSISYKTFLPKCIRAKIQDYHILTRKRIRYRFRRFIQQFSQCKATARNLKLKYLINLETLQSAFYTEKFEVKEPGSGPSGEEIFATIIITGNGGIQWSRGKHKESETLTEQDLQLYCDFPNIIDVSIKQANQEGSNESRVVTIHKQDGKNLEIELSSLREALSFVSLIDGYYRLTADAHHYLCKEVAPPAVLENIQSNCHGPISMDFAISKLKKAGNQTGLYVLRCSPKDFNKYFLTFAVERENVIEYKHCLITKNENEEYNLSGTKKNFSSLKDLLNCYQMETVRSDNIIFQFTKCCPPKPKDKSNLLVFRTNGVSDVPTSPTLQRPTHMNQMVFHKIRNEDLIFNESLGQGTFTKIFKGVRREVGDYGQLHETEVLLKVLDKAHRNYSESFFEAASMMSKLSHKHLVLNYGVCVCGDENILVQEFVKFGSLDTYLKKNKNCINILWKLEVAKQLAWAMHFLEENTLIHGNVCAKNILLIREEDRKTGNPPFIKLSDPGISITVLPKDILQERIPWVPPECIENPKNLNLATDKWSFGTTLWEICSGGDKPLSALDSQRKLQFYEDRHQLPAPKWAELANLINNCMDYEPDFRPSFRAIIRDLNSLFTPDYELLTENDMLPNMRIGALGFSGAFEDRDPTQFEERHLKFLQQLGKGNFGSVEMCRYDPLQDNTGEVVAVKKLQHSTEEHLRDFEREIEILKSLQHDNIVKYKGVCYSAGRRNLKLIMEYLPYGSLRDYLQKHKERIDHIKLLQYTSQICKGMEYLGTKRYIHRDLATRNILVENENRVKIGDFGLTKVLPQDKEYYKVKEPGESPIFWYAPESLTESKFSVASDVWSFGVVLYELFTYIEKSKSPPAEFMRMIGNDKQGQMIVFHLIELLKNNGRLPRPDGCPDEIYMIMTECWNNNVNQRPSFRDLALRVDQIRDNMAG

[11] = target: Cyclin-dependent kinase 9 (Homo sapiens) (UniProt P50750); assay: Inhibition of CDK9 (unknown origin) at 1 uM by KINOMEscanning assay relative to control; values are per cent of control
[12] = target: Mast/stem cell growth factor receptor Kit (Homo sapiens, UniProt P10721, D816V); assay: Inhibition of c-KIT D816V mutant (unknown origin)
Chain of Mast/stem cell growth factor receptor Kit (Homo sapiens, UniProt P10721, D816V) (P10721 26-976 D816V limits assumed): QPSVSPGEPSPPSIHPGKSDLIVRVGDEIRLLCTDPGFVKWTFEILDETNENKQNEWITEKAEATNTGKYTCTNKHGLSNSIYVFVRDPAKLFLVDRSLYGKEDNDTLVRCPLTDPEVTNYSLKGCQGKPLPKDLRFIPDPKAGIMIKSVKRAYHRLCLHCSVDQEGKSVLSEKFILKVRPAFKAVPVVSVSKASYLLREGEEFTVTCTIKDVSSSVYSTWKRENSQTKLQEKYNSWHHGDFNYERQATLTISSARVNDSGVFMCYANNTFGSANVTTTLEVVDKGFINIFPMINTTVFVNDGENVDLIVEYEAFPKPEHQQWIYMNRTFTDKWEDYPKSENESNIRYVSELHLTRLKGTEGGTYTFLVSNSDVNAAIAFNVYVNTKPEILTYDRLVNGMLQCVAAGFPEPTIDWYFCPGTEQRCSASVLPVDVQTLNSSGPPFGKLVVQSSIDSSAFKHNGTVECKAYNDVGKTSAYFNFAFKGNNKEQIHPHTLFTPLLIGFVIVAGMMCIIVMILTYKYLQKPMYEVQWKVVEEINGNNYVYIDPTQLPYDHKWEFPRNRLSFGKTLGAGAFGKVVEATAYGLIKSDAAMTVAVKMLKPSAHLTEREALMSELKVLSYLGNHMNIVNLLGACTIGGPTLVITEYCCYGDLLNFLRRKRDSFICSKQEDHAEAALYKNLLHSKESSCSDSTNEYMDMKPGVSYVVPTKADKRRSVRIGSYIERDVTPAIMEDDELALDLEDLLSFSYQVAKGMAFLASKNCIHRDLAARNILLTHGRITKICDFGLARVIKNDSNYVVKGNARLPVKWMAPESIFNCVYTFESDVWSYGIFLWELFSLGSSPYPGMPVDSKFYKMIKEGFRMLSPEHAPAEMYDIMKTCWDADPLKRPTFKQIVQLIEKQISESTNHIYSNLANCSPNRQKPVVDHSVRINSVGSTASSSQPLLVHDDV

[13] = target: Fibroblast growth factor receptor 2 (Homo sapiens) (UniProt P21802); assay: Inhibition of FGFR2 (unknown origin) at 1 uM by KINOMEscanning assay relative to control; values are per cent of control
Chain of Fibroblast growth factor receptor 2 (Homo sapiens) (P21802 22-821 limits assumed): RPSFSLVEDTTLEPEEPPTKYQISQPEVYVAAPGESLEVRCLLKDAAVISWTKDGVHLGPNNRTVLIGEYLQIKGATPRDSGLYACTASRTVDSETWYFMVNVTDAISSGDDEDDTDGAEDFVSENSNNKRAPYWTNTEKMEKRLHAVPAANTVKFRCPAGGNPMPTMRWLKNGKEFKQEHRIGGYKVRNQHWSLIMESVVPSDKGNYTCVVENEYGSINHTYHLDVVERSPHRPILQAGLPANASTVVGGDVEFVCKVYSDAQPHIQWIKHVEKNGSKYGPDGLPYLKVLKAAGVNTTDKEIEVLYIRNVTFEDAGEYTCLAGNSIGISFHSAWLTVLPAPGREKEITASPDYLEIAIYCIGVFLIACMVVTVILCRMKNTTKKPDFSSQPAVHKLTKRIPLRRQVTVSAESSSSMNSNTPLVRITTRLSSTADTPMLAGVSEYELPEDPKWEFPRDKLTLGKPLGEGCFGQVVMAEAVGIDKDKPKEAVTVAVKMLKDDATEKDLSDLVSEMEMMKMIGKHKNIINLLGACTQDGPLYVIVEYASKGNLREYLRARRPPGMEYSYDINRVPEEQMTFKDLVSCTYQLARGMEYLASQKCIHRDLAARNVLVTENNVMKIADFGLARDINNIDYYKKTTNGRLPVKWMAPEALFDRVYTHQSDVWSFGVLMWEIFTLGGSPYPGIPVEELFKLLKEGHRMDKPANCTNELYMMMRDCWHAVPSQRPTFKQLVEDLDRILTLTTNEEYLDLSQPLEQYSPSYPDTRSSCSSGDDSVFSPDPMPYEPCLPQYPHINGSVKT

[14] = target: Fibroblast growth factor receptor 1 (Homo sapiens) (UniProt P11362); assay: Inhibition of FGFR1 (unknown origin) at 1 uM by KINOMEscanning assay relative to control; values are per cent of control
Chain of Fibroblast growth factor receptor 1 (Homo sapiens) (P11362 22-822 limits assumed): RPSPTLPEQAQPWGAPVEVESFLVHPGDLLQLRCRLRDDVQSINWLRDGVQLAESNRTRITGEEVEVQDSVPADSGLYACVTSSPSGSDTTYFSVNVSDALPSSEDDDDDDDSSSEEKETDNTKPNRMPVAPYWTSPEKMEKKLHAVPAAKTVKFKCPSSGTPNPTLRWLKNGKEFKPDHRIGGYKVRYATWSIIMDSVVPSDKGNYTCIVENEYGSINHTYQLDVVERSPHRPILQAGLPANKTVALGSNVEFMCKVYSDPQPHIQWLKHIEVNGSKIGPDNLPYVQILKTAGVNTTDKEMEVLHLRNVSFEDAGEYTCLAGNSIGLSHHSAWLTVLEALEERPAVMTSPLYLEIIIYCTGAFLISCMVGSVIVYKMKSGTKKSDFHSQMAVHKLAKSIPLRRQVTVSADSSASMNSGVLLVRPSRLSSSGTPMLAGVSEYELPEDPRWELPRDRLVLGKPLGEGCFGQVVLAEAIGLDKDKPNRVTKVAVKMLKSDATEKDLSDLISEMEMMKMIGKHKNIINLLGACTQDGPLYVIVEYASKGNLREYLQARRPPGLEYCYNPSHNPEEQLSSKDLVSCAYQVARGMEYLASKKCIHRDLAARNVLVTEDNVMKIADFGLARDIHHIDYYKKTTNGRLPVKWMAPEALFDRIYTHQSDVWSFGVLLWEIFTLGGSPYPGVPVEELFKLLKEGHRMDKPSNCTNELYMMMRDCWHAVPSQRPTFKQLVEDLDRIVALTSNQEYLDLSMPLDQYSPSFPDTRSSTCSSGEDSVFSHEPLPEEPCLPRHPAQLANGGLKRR

[15] = target: Calcium/calmodulin-dependent protein kinase type 1 (Homo sapiens) (UniProt Q14012); assay: Inhibition of CAMK1 (unknown origin) at 1 uM by KINOMEscanning assay relative to control; values are per cent of control
[16] = target: 5'-AMP-activated protein kinase catalytic subunit alpha-1 (Homo sapiens) (UniProt Q13131); assay: Inhibition of AMPKalpha 1 (unknown origin) at 1 uM by KINOMEscanning assay relative to control; values are per cent of control
[17] = target: Serine/threonine-protein kinase pim-1 (Homo sapiens) (UniProt P11309); assay: Inhibition of PIM1 (unknown origin) at 1 uM by KINOMEscanning assay relative to control; values are per cent of control
[18] = target: T1, Mast/stem cell growth factor receptor Kit; assay: Inhibition of c-KIT (unknown origin) at 1 uM by KINOMEscanning/auto inhibition assay; values are per cent of control
[19] = target: Receptor-type tyrosine-protein kinase FLT3 (Homo sapiens) (UniProt P36888); assay: Inhibition of FLT3 (unknown origin) at 1 uM by KINOMEscanning assay relative to control; values are per cent of control
[20] = target: Rho-associated protein kinase 1 (Homo sapiens) (UniProt Q13464); assay: Inhibition of ROCK1 (unknown origin) at 1 uM by KINOMEscanning assay relative to control; values are per cent of control
Chain of Rho-associated protein kinase 1 (Homo sapiens) (Q13464 2-1354 limits assumed): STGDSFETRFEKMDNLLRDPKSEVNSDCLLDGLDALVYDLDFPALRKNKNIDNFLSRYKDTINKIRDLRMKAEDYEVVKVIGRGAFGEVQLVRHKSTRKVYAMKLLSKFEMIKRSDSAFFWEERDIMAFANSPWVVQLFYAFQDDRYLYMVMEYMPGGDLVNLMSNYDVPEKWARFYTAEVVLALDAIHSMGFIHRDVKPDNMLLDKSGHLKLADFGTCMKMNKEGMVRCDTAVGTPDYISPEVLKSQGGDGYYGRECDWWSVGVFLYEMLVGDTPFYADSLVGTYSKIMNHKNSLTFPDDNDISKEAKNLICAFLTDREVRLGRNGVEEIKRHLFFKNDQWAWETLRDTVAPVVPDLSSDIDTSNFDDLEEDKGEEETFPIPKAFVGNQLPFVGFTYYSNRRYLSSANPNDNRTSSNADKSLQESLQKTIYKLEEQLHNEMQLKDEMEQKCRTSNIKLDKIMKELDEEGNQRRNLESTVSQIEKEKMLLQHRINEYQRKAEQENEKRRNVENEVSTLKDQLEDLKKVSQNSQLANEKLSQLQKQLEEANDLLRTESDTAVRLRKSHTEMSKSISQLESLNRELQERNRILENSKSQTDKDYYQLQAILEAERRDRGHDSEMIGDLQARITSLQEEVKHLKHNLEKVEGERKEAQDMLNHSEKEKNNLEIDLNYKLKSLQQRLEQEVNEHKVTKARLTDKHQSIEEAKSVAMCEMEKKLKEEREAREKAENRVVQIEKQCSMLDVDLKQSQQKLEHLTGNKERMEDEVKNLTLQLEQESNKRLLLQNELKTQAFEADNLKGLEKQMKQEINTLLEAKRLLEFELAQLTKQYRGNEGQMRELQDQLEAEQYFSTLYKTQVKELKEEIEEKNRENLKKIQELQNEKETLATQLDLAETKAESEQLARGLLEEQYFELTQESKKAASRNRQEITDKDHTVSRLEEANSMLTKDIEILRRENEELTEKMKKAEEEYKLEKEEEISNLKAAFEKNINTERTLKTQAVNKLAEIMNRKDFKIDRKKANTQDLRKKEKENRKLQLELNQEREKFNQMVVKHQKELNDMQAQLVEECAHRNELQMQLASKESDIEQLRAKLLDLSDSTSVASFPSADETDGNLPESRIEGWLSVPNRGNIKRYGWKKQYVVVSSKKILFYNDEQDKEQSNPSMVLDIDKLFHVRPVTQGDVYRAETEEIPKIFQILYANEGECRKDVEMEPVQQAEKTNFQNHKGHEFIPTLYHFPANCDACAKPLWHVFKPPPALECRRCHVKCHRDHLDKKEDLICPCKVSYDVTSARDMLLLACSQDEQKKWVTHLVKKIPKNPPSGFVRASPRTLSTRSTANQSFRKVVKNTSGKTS

[21] = Cell cycle arrest in human HMC-1.2 cells assessed as accumulation at G1 phase after 24 hrs by flow cytometric analysis; format: functional, cell-based
Summary of the method: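 HMC-1.2 cells exposed to increasing concentrations for 24 h; cell cycle distribution (SubG1/G1 fraction) measured by flow cytometry.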

[22] = Induction of apoptosis in human HMC-1.2 cells assessed as apoptotic cells at 5 uM after 48 hrs by TUNEL staining (reference value: 0.849%); format: functional
[23] = Induction of apoptosis in human HMC-1.2 cells assessed as apoptotic cells at 0.1 uM after 48 hrs by TUNEL staining (reference value: 0.849%); format: functional
[24] = Induction of apoptosis in human HMC-1.2 cells assessed as apoptotic cells at 1 uM after 48 hrs by TUNEL staining (reference value: 0.849%); format: functional

Row | SMILES | residual activity [1] | residual activity [2] | residual activity [3] | IC50 [4] | residual activity [5] | residual activity [6] | inhibition [7] | residual activity [8] | residual activity [9] | residual activity [10] | residual activity [11] | IC50 [12] | residual activity [13] | residual activity [14] | residual activity [15] | residual activity [16] | residual activity [17] | residual activity [18] | residual activity [19] | residual activity [20] | other results
1 | COc1ccc(-c2cnc3[nH]cc(-c4ccc(OC)c(OC)c4)c3c2)cc1N | 79% | 84% | 51% | > 10000 nM | 0% | 88% | Active | 91% | 11% | 46% | 100% | 25.6 nM | 100% | 92% | 71% | 98% | 71% | 65% | 18% | 16% | –
2 | COc1cc(-c2c[nH]c3ncc(-c4cccc(N)c4)cc23)cc(OC)c1OC | 96% | 100% | 80% | – | 2.1% | 23% | Active | 100% | 83% | 78% | 83% | 97.7 nM | 100% | 100% | 53% | 90% | 88% | 53% | 25% | 94% | –

The next molecules have a lower IC50 [12] than those just listed; values first:

Row | residual activity [1] | residual activity [2] | residual activity [3] | IC50 [4] | residual activity [5] | residual activity [6] | inhibition [7] | residual activity [8] | residual activity [9] | residual activity [10] | residual activity [11] | IC50 [12] | residual activity [13] | residual activity [14] | residual activity [15] | residual activity [16] | residual activity [17] | residual activity [18] | residual activity [19] | residual activity [20] | SMILES | other results
3 | 3.8% | 98% | 35% | 142 nM | 0% | 93% | Active | 65% | 26% | 49% | 100% | 2.1 nM | 100% | 89% | 63% | 100% | 68% | 48% | 2.2% | 33% | COc1ccc(-c2cnc3[nH]cc(-c4ccc(OC)c(OC)c4)c3c2)cc1OC | inhibition [21]: Dose-dependent effect; Activity [22]: 69.9%; Activity [23]: 0.732%; Activity [24]: 13.3%
4 | 90% | 99% | 86% | 2750 nM | 0% | 88% | Active | 76% | 46% | 48% | 100% | 8.8 nM | 100% | 84% | 61% | 95% | 71% | 42% | 1.6% | 66% | COc1ccc(-c2c[nH]c3ncc(-c4cc(OC)c(OC)c(OC)c4)cc23)cc1OC | –
5 | 100% | 84% | 53% | 9140 nM | 1.4% | 100% | – | 31% | 11% | 3.2% | 100% | 8.5 nM | 89% | 90% | 62% | 84% | 27% | 76% | 7% | 16% | COc1ccc(-c2c[nH]c3ncc(-c4ccc(C(=O)N5CCOCC5)c(N)c4)cc23)cc1OC | –

— ChEMBL document CHEMBL3352338, “Development and biological evaluation of potent and selective c-KIT(D816V) inhibitors” (J Med Chem, 2014)
